Where two headings read alike, the source gives them in different places.
Assays:
Assay type in all cases: cell-based
[1] = system: MCF-7 (human breast adenocarcinoma) cells; assay: MTT in vitro cytotoxicity assay, MCF-7; settings: read-out: IC50 (μM) MCF-7
Method in brief: (§1)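 Cells grown in DMEM with 10% FBS, penicillin/streptomycin, 37°C, 5% CO2. Seeded at 10,000 (MCF-7), 5,000 (SW-1990) or 6,000 (SMMC-7721) per well for 24 h. Test compound in DMSO, diluted in medium (0.1% DMSO), given at 1.95–250 μM final for 48 h. MTT (5 mg/mL, 10% v/v) added for 4 h; formazan dissolved in DMSO; A570 read, 630 nm background. % inhibition calculated versus 0.1% DMSO control; IC50 from viability–dose plot; at least triplicate, mean ± SD.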

[2] = system: SW-1990 (human pancreatic carcinoma) cells; assay: MTT in vitro cytotoxicity assay, SW-1990; settings: for IC50: read-out: IC50 (μM) SW-1990
Method in brief: as §1

[3] = system: SMMC-7721 (human liver carcinoma) cells; assay: MTT in vitro cytotoxicity assay, SMMC-7721; settings: read-out: IC50 (μM) SMMC-7721
Method in brief: as §1

[4] = system: Human umbilical vein endothelial cell (HUVEC); assay: MTT in vitro cytotoxicity assay, HUVEC; settings: for selectivity toward the normal cell line HUVEC compared with berberine: cancer cell lines versus HUVEC
Method in brief: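 HUVEC used at passages 1–7, grown in endothelial basal medium with 3% FBS growth supplement. Seeded at 5,000 cells/well and held 24 h at 37°C, 5% CO2. Test compound in DMSO, diluted in medium (0.1% DMSO final), given at 1.95–250 μM for 48 h. MTT added for 4 h, formazan dissolved in DMSO, absorbance read at 570 nm less 630 nm. IC50 from viability versus dose; at least triplicate, mean ± SD.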

[5] = MTT assay after 48 hours of drug exposure, mean ± SD

For `COc1ccc2cc3[n+](cc2c1OCCc1cn(Cc2ccc(C(F)(F)F)cc2)nn1)CCc1cc2c(cc1-3)OCO2` [Compound 21, 9-O-[1-(4-(trifluoromethyl)benzyl-4-ethyl-1H-1,2,3-triazole]berberine chloride], the IC50 [1, 5] was 68.1 ± 7.56 µM, the IC50 [2, 5] was 36.8 ± 3.45 µM and the IC50 [3, 5] was 23.3 ± 2.63 µM.
With `COc1ccc2cc3[n+](cc2c1OCCc1cn(Cc2ccc(Br)cc2)nn1)CCc1cc2c(cc1-3)OCO2` [Compound 13, 9-O-[1-(4-bromobenzyl)-4-ethyl-1H-1,2,3-triazole] berberine chloride] the IC50 [1, 5] was 47.1 ± 6.93 µM, the IC50 [2, 5] was 30.4 ± 4.89 µM and the IC50 [3, 5] was 20 ± 2.37 µM.
In the case of “9-O-[1-(3-fluorobenzyl)-4-ethyl-1H-1, 2, 3-triazole] berberine chloride [Compound 6]”, the IC50 [1, 5] is reported as 69.9 ± 8.73 µM, the IC50 [2, 5] is reported as 62.6 ± 7.85 µM and the IC50 [3, 5] is reported as 51.5 ± 6.03 µM.
`COc1ccc2cc3[n+](cc2c1OCCc1cn(Cc2cccc(C(F)(F)F)c2)nn1)CCc1cc2c(cc1-3)OCO2` [Compound 20, 9-O-[1-(3-(trifluoromethyl)benzyl-4-ethyl-1H-1,2,3-triazole]berberine chloride] was tested, and the IC50 [1, 5] was 86.2 ± 10.5 µM, the IC50 [2, 5] was 39.3 ± 3.76 µM and the IC50 [3, 5] was 32.2 ± 5.2 µM.
With `COc1ccc2cc3[n+](cc2c1OCCc1cn(Cc2ccc(Cl)c(Cl)c2)nn1)CCc1cc2c(cc1-3)OCO2.[Cl-]` [Compound 35, 9-O-[1-(3,4-dichlorobenzyl)-4-ethyl-1H-1,2,3-triazole] berberine chloride] the IC50 [1, 5] was 30.8 ± 4.32 µM, the IC50 [2, 5] was 20.4 ± 2.35 µM and the “IC50 against HUVECs relative to compound 32” value ([4]; ratio to compound 32 IC50) was “four times lower than that of 32”. The IC50 [3, 5] was 16.1 ± 2.92 µM.
For `COc1ccc2cc3[n+](cc2c1OCCc1cn(Cc2ccc(F)cc2F)nn1)CCc1cc2c(cc1-3)OCO2` [Compound 27, 9-O-[1-(2,4-difluorobenzyl)-4-ethyl-1H-1,2,3-triazole] berberine chloride], the IC50 [1, 5] was 70.7 ± 6.45 µM, the IC50 [2, 5] was 69 ± 9.33 µM and the IC50 [3, 5] was 35.9 ± 4.76 µM.
With “9-O-[1-(2-fluorobenzyl)-4-ethyl-1H-1, 2, 3-triazole] berberine chloride [Compound 5]” the IC50 [1, 5] was 75 ± 9.35 µM, the IC50 [2, 5] was 64 ± 8.46 µM and the IC50 [3, 5] was 44.5 ± 4.88 µM.
In the case of `COc1ccc2cc3[n+](cc2c1OCCc1cn(Cc2ccc(C)cc2)nn1)CCc1cc2c(cc1-3)OCO2.[Cl-]` [Compound 15, 9-O-[1-(4-methylbenzyl)-4-ethyl-1H-1,2,3-triazole] berberine chloride], the IC50 [1, 5] is reported as 37.8 ± 4.66 µM, the IC50 [2, 5] is reported as 32 ± 4.23 µM and the “selectivity toward the normal cell line HUVEC compared with berberine” value [4] is reported as “much better selectivity than berberine”. The IC50 [3, 5] was 39.4 ± 4.98 µM.
In the case of “9-O-[1-(2-methylbenzyl)-4-ethyl-1H-1, 2, 3-triazole] berberine chloride [Compound 14]”, the IC50 [1, 5] is reported as 40.8 ± 5.92 µM, the IC50 [2, 5] is reported as 23.7 ± 3.47 µM and the “selectivity toward the normal cell line HUVEC compared with berberine” value [4] is reported as “much better selectivity than berberine”. For the same molecule, the IC50 [3, 5] was 19.9 ± 2.33 µM.
`COC(=O)c1ccc(Cn2cc(CCOc3c(OC)ccc4cc5[n+](cc34)CCc3cc4c(cc3-5)OCO4)nn2)cc1` [Compound 25, 9-O-[1-(4-methyl formatebenzyl)-4-ethyl-1H-1,2,3-triazole] berberine chloride] gave an IC50 [1, 5] of 249 ± 20.1 µM, an IC50 [2, 5] of 165 ± 18.9 µM and an IC50 [3, 5] of 53.5 ± 5.84 µM.
“9-O-[1-(4-fluorobenzyl)-4-ethyl-1H-1, 2, 3-triazole] berberine chloride [Compound 7]” was tested, and the IC50 [1, 5] was 73.5 ± 10.2 µM, the IC50 [2, 5] was 53.6 ± 6.33 µM and the IC50 [3, 5] was 54.6 ± 5.98 µM.
For `COc1ccc2cc3[n+](cc2c1OC)CCc1cc2c(cc1-3)OCO2` [BBR, berberine, reference compound], the IC50 ([1]; Homo sapiens, MCF7, 48 h) was 122 ± 11.3 µM, the IC50 ([2]; Homo sapiens, SW1990, 48 h) was 27.6 ± 3.04 µM and the inhibition at 62.5 µM ([2]; Homo sapiens, SW1990, read-out: inhibition against SW-1990 cell growth) was > 50%. For the same molecule, the IC50 ([4]; Homo sapiens, HUVEC, 48 h, read-out: IC50 (μM) HUVEC) was 18.3 ± 2.31 µM and the IC50 ([3]; Homo sapiens, SMMC-7721, 48 h) was 68.1 ± 7.76 µM.
`COc1ccc2cc3[n+](cc2c1OCCc1cn(Cc2ccc(F)c(F)c2)nn1)CCc1cc2c(cc1-3)OCO2` [Compound 29, 9-O-[1-(3,4-difluorobenzyl)-4-ethyl-1H-1,2,3-triazole] berberine chloride] showed an IC50 [1, 5] of 81.2 ± 10.4 µM, an IC50 [2, 5] of 38.5 ± 4.65 µM and an IC50 [3, 5] of 43.8 ± 5.32 µM.
`COc1ccc2cc3[n+](cc2c1OCCc1cn(Cc2cc(Cl)ccc2Cl)nn1)CCc1cc2c(cc1-3)OCO2` [Compound 33, 9-O-[1-(2,5-dichlorobenzyl)-4-ethyl-1H-1,2,3-triazole] berberine chloride] gave an IC50 [1, 5] of 65.5 ± 7.22 µM, an IC50 [2, 5] of 38.6 ± 4.57 µM and an IC50 [3, 5] of 24.2 ± 3.48 µM.

From publication PMC4128789 (Drug Design, Development and Therapy, 2014)
